The source of these data is ChEMBL document CHEMBL2086351, “Α-aryl-N-alkyl nitrones, as potential agents for stroke treatment: synthesis, theoretical calculations, antioxidant, anti-inflammatory, neuroprotective, and brain-blood barrier permeability properties” (J Med Chem, 2012).

Activity calls are given as the source filed them. The calls are words filed in the database; no cut-off is given here.

The nature of data set [1]: Neuroprotective activity in Sprague-Dawley rat primary cortical neurons assessed as reversal of oxygen-glucose deprivation-induced neuronal damage at 10 uM by treated 4 hrs after OGD challenge measured after 24 hrs MTT assay relative to control. Format: functional, cell-based. The note with it: Cerebral cortex neuron. An outline of the steps:
(§1)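 Primary cerebral cortex neurons, cultured 6–8 days, underwent 4 h oxygen–glucose deprivation. Compounds (0.1 μM–10 mM range) were added at the start of a 24 h reperfusion. Viability was read by MTT with untreated control as 100%. Neuroprotection = % recovery from the reperfusion-only value (0%) to control (100%). Three to five independent experiments; mean ± SEM.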

Data set [2] in a line: Neuroprotective activity in Sprague-Dawley rat primary cortical neurons assessed as reversal of oxygen-glucose deprivation-induced neuronal damage at 250 uM by treated 4 hrs after OGD challenge measured after 24 hrs by LDH release assay relative to control. Format: functional, Cerebral cortex neuron. An outline of the steps: (§2)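 Primary cortical neurons, cultured 6–8 days, underwent 4 h oxygen–glucose deprivation followed by 24 h reperfusion. Compounds (1–250 μM) were added at reperfusion. Necrotic death was read as LDH release, normalized to untreated reperfusion cells as 100%. Four independent experiments; mean ± SEM; one-way ANOVA with Holm–Sidak post test.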
In general terms: Release of lactate dehydrogenase indicates damage to the cell membrane.

Data set [3] is described as follows: Neuroprotective activity in Sprague-Dawley rat primary cortical neurons assessed as reversal of oxygen-glucose deprivation-induced neuronal damage at 100 uM by treated 4 hrs after OGD challenge measured after 24 hrs MTT assay relative to control. The conditions noted are these: Cerebral cortex neuron. Format: functional, cell-based. An outline of the steps:
as §1
(In general: Tetrazolium dyes change colour on reduction, which living cells bring about.)

Data set [4] can be described thus: Neuroprotective activity in Sprague-Dawley rat primary cortical neurons assessed as reversal of oxygen-glucose deprivation-induced neuronal damage at 100 uM by treated 4 hrs after OGD challenge measured after 24 hrs by LDH release assay relative to control. Format: functional, Cerebral cortex neuron. The procedure, abridged:
as §2

Data set [5] is described as follows: Antioxidant activity assessed as Fe3+/ascorbic acid-induced hydroxyl radical scavenging activity at 0.1 mM after 30 mins. Format: functional. An outline of the steps:
(§3)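 Tested in vitro at 0.1 mM. The hydroxyl radical line measures competition with DMSO for hydroxyl radicals. Superoxide was generated at pH 7.4 and read as nitroblue tetrazolium reduction to formazan at 560 nm. LOX inhibition was measured by UV absorbance enzyme assay with plant lipoxygenase.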

Data set [6] in a line: Antioxidant activity assessed as inhibition of AAPH-induced lipid peroxidation at 0.1 mM by UV spectrophotometric analysis. Format: functional.
A short description of data set [7]: Antioxidant activity against AAPH-induced lipid peroxidation assessed as induction time of inhibition at 0.1 mM. Format: functional.
Data set [8] is described as follows: Antioxidant activity assessed as superoxide anion radical scavenging activity at 0.1 mM after 10 mins by tetrazolium dye assay. Format: functional. The procedure, abridged: as §3
Data set [9] in a line: Induction of NO release in phosphate buffer at pH 7.4 at 0.1 mM by Griess assay in presence of L-cysteine. Format: physicochemical. The conditions noted are these: pH 7.4, 100 µM. An outline of the steps:
(§4)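 Compounds at 100 μM final were dissolved in phosphate buffer pH 7.4 containing L-cysteine. Released NO was measured. Where indicated, 1 mM cysteine and a nitrate reductase/NADPH system were used. Sodium nitroprusside served as reference.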
For orientation: The Griess reaction detects nitrite, a stable product of nitric oxide.

Data set [10] in a line: Induction of NO release in phosphate buffer at pH 7.4 assessed as nitrite level at 0.1 mM by nitrate reductase/NADPH based Griess assay in presence of L-cysteine. Format: physicochemical. The conditions noted are these: pH 7.4, 100 µM. An outline of the steps: as §4
Data set [11] deals with Radical scavenging activity. Put plainly: Antioxidant activity assessed as DPPH radical scavenging activity at 0.5 mM after 2 hrs by spectrophotometric analysis. Format: functional. An outline of the steps: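 DPPH radical test, measuring initial absorbance and absorbance after reaction spectrophotometrically.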
Data set [12] concerns the target Lipoxygenase (Glycine max) (UniProt Q39829). The experiment in a line: Inhibition of soybean lipoxygenase assessed as conversion of sodium linoleate to 13-hydroperoxylinoleic acid at 0.1 mM by competitive inhibition assay. The procedure, abridged: as §3
Data set [13] deals with Mus musculus. The experiment in a line: Neuroprotective activity in NMRI mouse assessed as protection against tert-butyl hydroperoxide-mediated lethality at 150 mg/kg, ip administered 30 mins before t-BHP challenge measured after 1 to 24 hrs. Format: functional. The note with it: route intraperitoneal.
Data set [14] is described as follows: Neuroprotective activity in Sprague-Dawley rat primary cortical neurons assessed as reversal of oxygen-glucose deprivation-induced neuronal damage treated 4 hrs after OGD challenge measured after 24 hrs MTT assay. Format: functional, cell-based. The note with it: Cerebral cortex neuron. An outline of the steps:
as §1

The nature of data set [15]: Neuroprotective activity in Sprague-Dawley rat primary cortical neurons assessed as reversal of oxygen-glucose deprivation-induced neuronal damage at 10 uM by treated 4 hrs after OGD challenge measured after 24 hrs by LDH release assay relative to control. Format: functional, Cerebral cortex neuron. An outline of the steps: as §2
Data set [16] is described as follows: Permeability of the compound at pH 7.4 by PAMPA. The note with it: read-out: permeability. Format: ADME. The procedure, abridged:
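PAMPA-BBB method of Di et al. (passive blood–brain barrier permeation). Effective permeability is reported as Pe in 10−6 cm s−1.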

Data set [17] is described as follows: Neuroprotective activity in Sprague-Dawley rat primary cortical neurons assessed as reversal of oxygen-glucose deprivation-induced neuronal damage at 1 uM by treated 4 hrs after OGD challenge measured after 24 hrs by LDH release assay relative to control. Format: functional, Cerebral cortex neuron. The procedure, abridged: as §2

Take `C[N+](C)(C)CCOP(=O)(O)OP(=O)([O-])OC[C@H]1O[C@@H](n2ccc(N)nc2=O)[C@H](O)[C@@H]1O` [CITICOLINE]: the Activity is 87.4% in data set [1], 84.64% in data set [2], 53.2% in data set [3] and 61.26% in data set [4].

A word on the inhibition: it is the percentage by which the read-out fell short of the control. On to `Cc1c(C)c2c(c(C)c1O)CCC(C)(C(=O)O)O2` (stereo not given), for which, in [5], the Activity turned out to be 73%. In addition, in data set [6], the inhibition was 63%. Also, the TIME in data set [7] turned out to be 1.03 h.

Take `COc1cc(Br)c(/C=[N+](\[O-])C(C)(C)C)cc1O`: the Activity in [5] was found to be 72%; in data set [8], 11%; in data set [9], 2%; in data set [10], 3%. Besides, the inhibition in data set [6] came out at 67%. The TIME in data set [7] was determined as 0.12 h.

`CC(C)(C)c1cc(/C=[N+](\[O-])Cc2ccccc2)cc(C(C)(C)C)c1O`: the Activity stood at 77% in [5]; 81.9% in [11]; 82% in data set [13]; 56.95% in data set [2]; 8% in [8]; 53.8% in [4]. Further, the inhibition result in data set [12] is “inactive”. Further, the inhibition in data set [6] is 61%. For the same molecule, the TIME in [7] is 1.38 h.

As for `CC(C)(C)/[N+]([O-])=C/c1c[nH]c2ccccc12`, the Activity turned out to be 59% in data set [5], 15% in data set [8], 3% in [9] and 4.5% in [10]. The results for the inhibition in data set [12] and in data set [6] were 42% and 57%, respectively. Also, the TIME in data set [7] amounted to 0.36 h.

`CC(Cc1ccc(O)c(O)c1)C(C)Cc1ccc(O)c(O)c1` (stereo not given): the inhibition in data set [12] amounted to 40%.

As to `COc1cc(/C=[N+](\[O-])Cc2ccccc2)c(Br)cc1O`, the Activity was 78% in [5], 3% in data set [8], 5% in data set [9] and 6% in data set [10]. The inhibition in data set [12] was determined as 24%; in data set [6] it was 87%. The TIME in data set [7] came to 0.697 h.

In the case of `COc1cc(Br)c(/C=[N+](\[O-])Cc2ccccc2)cc1O`, the Activity was 6% in data set [8], 2% in data set [9] and 2% in data set [10]. In addition, in [14], the outcome was inactive. For the same molecule, in [6], the inhibition came to 89%. In addition, the TIME in [7] was found to be 1.41 h.

As to `CC(C)(C)/[N+]([O-])=C/c1ccc(Br)o1`, the Activity in [5] was determined as 95%; in data set [11], 0%; in [13], 37%; in data set [2], 96.26%. Besides, the inhibition in [12] came to 39%. Also, the TIME in [7] amounted to 0 h.

Turning to `CC(C)(C)/[N+]([O-])=C/c1ccc(OCCCO[N+](=O)[O-])cc1`, the Activity in [5] worked out at 54%; in data set [11] it was 0.4%; in data set [13], 30%; in data set [8], 2%; in data set [4] it was 55.57%. Also, the inhibition in [12] worked out at 57%; in data set [6], 49%. In addition, in data set [7], the TIME came out at 0.783 h.

For the molecule `CC(C)(C)c1cc(/C=[N+](\[O-])C(C)(C)C)cc(C(C)(C)C)c1O`, the Activity in data set [11] is 78.6%; in [13], 80%. For the same molecule, in data set [12], the inhibition entry was “inactive”. The inhibition in [6] amounted to 9%. The TIME in [7] worked out at 0.29 h.

Take `COc1cc(/C=[N+](/C)[O-])ccc1O`: the figures for the inhibition in data set [12] and in [6] were 59% and 90%, respectively. For the same molecule, the figures for the Activity in data set [8], in data set [9] and in data set [10] were 11%, 7% and 8%, respectively. Further, the result in [14] was inactive. The TIME in [7] came to 0.3 h.

Take `COc1cc(/C=[N+](\[O-])Cc2ccccc2)ccc1O`: the Activity in data set [5] worked out at 52%; in data set [9], 9%; in data set [10] it was 10%. Besides, the result in data set [14] was inactive. In [6], the inhibition came out at 90%. The TIME in [7] stood at 1.47 h.

Turning to `COc1cc(Br)c(/C=[N+](\[O-])Cc2ccccc2)cc1OC`, in [12], the inhibition is 21%. Further, the values for the Activity in data set [8], in [9] and in data set [10] were 16%, 1% and 1%, respectively. In addition, the inhibition result in data set [6] is “inactive”. Further, the TIME in data set [7] stood at 0.895 h.

On to `Cc1ccc2nc(Cl)c(/C=[N+](\[O-])Cc3ccccc3)cc2c1`, for which the Activity was 75.7% in [1]; 95% in data set [5]; 42.3% in data set [11]; 72% in data set [13]; 63.01% in [15]; 105% in data set [3]. The results for the Activity in data set [8] and in data set [4] were 23% and 66.82%, respectively. Besides, the inhibition entry in data set [12] was “inactive”. Also, the inhibition in data set [6] amounted to 37%. Moreover, the TIME in [7] turned out to be 1.3 h.

As to `CC(C)(C)/[N+]([O-])=C/c1ccc(OCCO[N+](=O)[O-])cc1`, the Activity in data set [5] was 98%; in data set [11], 0.6%; in data set [13] it was 18%; in [2], 79.21%; in data set [8], 19%. In addition, in [12], the inhibition is 19%. The TIME in data set [7] stood at 0 h.

As for `O=[N+]([O-])OCCCOc1ccc(/C=[N+](\[O-])Cc2ccccc2)cc1`, the Activity in data set [1] was 77.6%; in [5], 98%; in [13] it was 31%; in data set [15], 45.37%; in [3], 83%. Also, in [16], the Papp is 22 ×10⁻⁶ cm/s. For the same molecule, the results for the inhibition in data set [12] and in [6] were 30% and 81%, respectively. Besides, the TIME in data set [7] came out at 0.61 h.

For the molecule `O=[N+]([O-])OCCOc1ccc(/C=[N+](\[O-])Cc2ccccc2)cc1`, the Activity in data set [5] stood at 100%; in data set [17], 47.48%; in data set [13] it was 22%. Further, the Papp in data set [16] came to 16.8 ×10⁻⁶ cm/s. Besides, the inhibition in data set [12] turned out to be 21%; in data set [6] it was 64%. Also, the TIME in [7] was 0.767 h.

As to `COc1cc(Br)c(/C=[N+](\[O-])C(C)(C)C)cc1OC`, the Activity in [5] came to 90%; in data set [8], 15%; in data set [9], 1%; in data set [10], 2%. Moreover, in data set [6], the inhibition turned out to be 47%. The TIME in [7] was 0.00867 h.

For `CC(C)(C)/[N+]([O-])=C/c1cccnc1Cl`, the Activity in [5] turned out to be 30%; in [8], 5%; in data set [9], 2%; in data set [10] it was 4%. The inhibition turned out to be 59% in data set [12] and 37% in [6]. The TIME in data set [7] turned out to be 0.497 h.

On to `COc1ccc2c(c1)cc(/C=[N+](\[O-])C(C)(C)C)n2C`, for which the Activity in data set [5] came out at 79.5%; in data set [8], 5%; in data set [9] it was 3%; in data set [10] it was 5%. Also, the inhibition in data set [12] amounted to 31%; in data set [6], 80%. For the same molecule, the TIME in data set [7] was found to be 0.73 h.

On to `O=C(O)/C=C/c1ccc(O)c(O)c1`, for which the Activity in [8] came out at 15%.

Turning to `[O-]/[N+](=C\c1ccccc1)Cc1ccccc1`, the values for the Activity in [5] and in data set [8] were 97% and 24%, respectively. In addition, the inhibition in data set [6] turned out to be 74%. In [7], the TIME was found to be 0.42 h.
